GPR7 antagonist: antagonists of human GPR7 (neuropeptides B/W receptor 1) | P48145 | GPR7-expressing cells, fluorescence antagonist assay | inhibition, % at 4.4 µM | 290,000 tested, 1.1% active; in the data active means inhibition above about 16%, passing the limit was not always enough;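 further: cells stimulated with the agonist NPW; 0% = agonist with vehicle and 100% = vehicle without agonist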
TAAR1 antag: antagonists of human TAAR1; Q96RJ0; CHO RD-HGA16 TAAR1, Fluo-8 calcium fluorescence, antagonist; inhibition, % at 3 µM; 360,000 tested, 1.5% active; AID 624466;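 active means inhibition above a per-plate cutoff, the mean inhibition of test compounds on that plate plus 3 SD, cut at about 49% in these data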;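 further: 0% = DMSO plus EC80 beta-PEA response and 100% = DMSO alone without agonist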
Target sequence (Q96RJ0 whole entry, looked up): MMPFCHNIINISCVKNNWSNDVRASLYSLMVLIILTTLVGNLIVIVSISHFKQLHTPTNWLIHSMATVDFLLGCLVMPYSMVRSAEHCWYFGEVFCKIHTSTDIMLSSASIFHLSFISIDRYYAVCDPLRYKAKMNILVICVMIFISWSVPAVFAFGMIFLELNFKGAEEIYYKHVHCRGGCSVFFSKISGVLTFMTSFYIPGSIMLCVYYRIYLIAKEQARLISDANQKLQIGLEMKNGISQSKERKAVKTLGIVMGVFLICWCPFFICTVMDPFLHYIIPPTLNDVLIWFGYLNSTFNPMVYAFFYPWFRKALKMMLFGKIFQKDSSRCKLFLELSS
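Assay system: RD-HGA16 CHO cells with stable hTAAR1 and Gα16 / Reagent: EC80 β-phenethylamine stimulus / Doses: 3 µM, single point / Timing: dye loading 75 min at 37 °C, then 30 min room temperature / Measured by: Fluo-8 intracellular calcium dye fluorescence, real-time kinetic reads / Controls: vehicle wells and EC80 agonist wells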
CHO parental Ca: counter-screen for OX1R antagonists: effect in parental CHO cells. parental CHO-K1, ATP-induced calcium, Fluo-8 fluorescence. inhibition, % at 5.6 µM. 330,000 tested, 0.63% active. AID 463079;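 active means inhibition above that plate's mean sample inhibition plus 3 SD, cut at about 26% in these data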;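 further: 0% = ATP-challenged DMSO wells and 100% = DMSO wells without ATP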
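Assay system – parental CHO cells · Reagent – ATP stimulus · Detection – intracellular calcium via Fluo-8 no-wash fluorescent dye · Evaluation – percent inhibition of ATP-evoked calcium rise, normalized to controls · Controls – ATP wells versus no-ATP DMSO wells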
OX1R antag-1: blocks the human orexin 1 receptor | CHO/OX1R cells, Fluo-8 calcium fluorescence, orexin A | 330,000 tested, 0.43% active | inhibition, % at 5 µM | AID 434989 | O43613;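 active means inhibition above its plate's threshold, mean inhibition of all tested compounds on the plate plus 3 SD, cut at about 37% in these data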;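 further: 0% = orexin A challenge wells and 100% = SB-334867-A antagonist wells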
Target sequence (O43613 whole entry, looked up): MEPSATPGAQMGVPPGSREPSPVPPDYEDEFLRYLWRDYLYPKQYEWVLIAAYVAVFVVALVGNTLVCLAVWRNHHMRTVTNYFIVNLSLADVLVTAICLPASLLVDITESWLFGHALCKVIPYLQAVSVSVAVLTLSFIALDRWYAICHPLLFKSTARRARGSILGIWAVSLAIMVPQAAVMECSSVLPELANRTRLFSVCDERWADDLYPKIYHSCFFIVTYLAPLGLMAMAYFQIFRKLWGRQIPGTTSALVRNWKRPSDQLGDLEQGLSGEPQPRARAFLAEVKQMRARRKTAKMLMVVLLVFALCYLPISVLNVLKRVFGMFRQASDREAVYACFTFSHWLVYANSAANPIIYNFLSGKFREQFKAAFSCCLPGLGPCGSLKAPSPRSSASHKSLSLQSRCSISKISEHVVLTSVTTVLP
TAAR1 ag: agonists of human TAAR1. Q96RJ0. CHO RD-HGA16 TAAR1, Fluo-8 calcium fluorescence; vehicle wells 0%, saturating PEA agonist 100%. activation, % at 3 µM. 360,000 tested, 0.99% active. AID 624467;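 active means activation above the mean activation of all test compounds in the run plus 3 SD, cut at about 38% in these data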
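Test system: RD-HGA16 (CHO) cells co-expressing Gα16 and hTAAR1; dosing: one-point dosing at 3 µM (nominal); timing: 17-24 h seeding, 75 min 37 °C dye, 30 min RT; signal: kinetic Fluo-8 calcium fluorescence; read-out basis: % activation relative to PEA EC100 response; controls: DMSO and PEA EC100; replicates: n 1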
OX1R antag-2: antagonists of human orexin 1 receptor (OX1R); O43613; OX1R-expressing cells, FRET antagonist read-out; inhibition, % at 6.6 µM; 330,000 tested, 1.8% active; AID 485270; in the data active means inhibition mostly above about 38%, no sharp cut-off; inactive means mostly below about 40%;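 further: 0% = agonist challenge alone and 100% = reference antagonist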
TAAR1 ag confirm: human TAAR1 agonism, confirmed | shares compounds with TAAR1 ag | CHO RD-HGA16 TAAR1, Fluo-8 calcium fluorescence; scaled: DMSO 0%, maximal phenethylamine 100% | activation, % at 3 µM | 2,400 tested, 82% active | AID 651783;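 active means activation above a cutoff set at the run's mean compound activation plus 3 SD, cut at about 39% in these data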
Ga16 nonsel ag: counter-screen for TAAR1 agonists: nonselective agonists in parental cells. shares compounds with TAAR1 ag. CHO-Ga16 parental, Fluo-8 calcium fluorescence; normalized to maximal ATP response, DMSO zero. activation, % at 3 µM. 2,400 tested, 50% active;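 active means activation above the run cutoff, the mean activation over all tested wells plus 3 SD, cut at about 12% in these data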;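 further: 0% = DMSO wells and 100% = maximal ATP response on the peak over basal ratio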
TAAR1 desens: TAAR1 response desensitization, agonist counter-screen; shares compounds with TAAR1 ag; CHO RD-HGA16 hTAAR1, Fluo-8 calcium, beta-PEA response inhibition; inhibition, % at 3 µM; 2,400 tested, 46% active; AID 651951;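 active means inhibition above the run cutoff, the mean inhibition of all test compounds plus 3 SD, cut at about 49% in these data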;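 further: beta-PEA stimulus applied at its EC80; loss of beta-PEA calcium signal after compound pretreatment read as receptor desensitization; 0% = DMSO with beta-PEA at EC80 and 100% = DMSO alone without agonist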
Ga16 antag count: nonselective Ga16 antagonist in TAAR1 agonist counter-screen; shares compounds with TAAR1 ag; CHO-Ga16 ATP-induced calcium, Fluo-8 fluorescence; inhibition, % at 3 µM; 2,400 tested, 39% active; AID 651952;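 active means inhibition above the plate's mean compound inhibition plus 3 SD, computed per plate, cut at about 22% in these data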;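 further: 0% = EC80 ATP with DMSO and 100% = DMSO wells without ATP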
The depositor's hits bear a star; . = no result shown. The list is not random: actives were taken first. Their share in the collection is about 4.6%.

SMILES	GPR7 antagonist	TAAR1 antag	CHO parental Ca	OX1R antag-1	TAAR1 ag	OX1R antag-2	TAAR1 ag confirm	Ga16 nonsel ag	TAAR1 desens	Ga16 antag count
CCC(C)(C)C(=O)Nc1ncc(S(=O)(=O)c2ccc([N+](=O)[O-])cc2)s1	25.4	39.2	-4.4	16.0	104.2*	4.4	75.9*	52.1*	51.5*	41.2*
Cc1ccccc1C(=O)NNC(=S)NC(=O)c1ccccc1	2.0	55.4*	-1.6	24.2	123.3*	-0.8	134.6*	111.9*	99.7*	78.1*
COc1ccc(NC(=O)C(=O)NCC(c2ccco2)N2CCc3ccccc3C2)cc1OC (configuration not stated)	.	-10.3	-21.5	-39.9	56.0*	14.8	47.9*	2.4	15.9	11.6
Cc1cc(C)cc(NC(=O)C2CCCCN2S(=O)(=O)c2ccccc2)c1 (configuration not stated)	.	-7.7	.	.	-2.4	.	.	.	.	.
CCC(=O)n1nc(-c2ccc(Cl)cc2)nc1SC	3.9	-28.2	-2.8	0.0	43.8*	18.1	44.4*	1.4	4.7	-11.3
CC(C)NC(=O)C1(C)CCN1C(=O)c1cccn1C (configuration not stated)	.	12.6	.	.	3.3	.	.	.	.	.
CCOC(=O)c1nn(-c2ccccc2)cc1O	-3.9	-1.8	-6.2	-3.2	-1.0	-6.1	.	.	.	.
COc1ccc(-c2cc(NC(C)=O)c3ncc(-c4ccc(OC)c(OC)c4)n3c2)cc1OC	.	-0.5	.	.	1.6	.	.	.	.	.
Cc1ccc(S(=O)(=O)Cc2ccc(C(=O)N3CCN(c4cccc(C)c4C)CC3)o2)cc1	6.3	-6.0	-1.3	-32.5	-1.6	8.3	.	.	.	.
Cc1c(C(=O)NCc2ccco2)sc2nc(-c3ccccc3)cn12	0.6	13.7	-10.3	-12.3	8.1	23.4	.	.	.	.
Cc1ccc(Nc2nnc(SC(C)C(=O)NCC3CCCO3)s2)cc1 (configuration not stated)	.	0.4	-27.9	-8.0	-1.9	6.8	.	.	.	.
COc1ccc(C(C(=O)NC2CCCC2)n2c(-c3cccs3)nc3ccccc32)cc1 (configuration not stated)	.	-25.2	.	.	1.2	.	.	.	.	.
Cc1ccc(CNC(=O)CCNC(=O)c2ccco2)cc1	5.8	-1.3	0.6	5.9	12.2	15.0	.	.	.	.
C=CCOC(=O)Nc1nc(CCNC(=O)OCc2ccccc2)c(C(=O)O)s1	.	-4.6	.	.	0.9	.	.	.	.	.
COC(=O)c1cnc(Nc2nc(C(N)c3ccccc3Cl)cs2)nc1C(F)(F)F (configuration not stated)	.	40.8	.	.	60.3*	.	68.3*	36.0*	28.8	28.5*
Clc1cccc(CNc2nc(-c3cccnc3)nc3ccccc23)c1	5.7	45.4	.	.	6.1	.	.	.	.	.
O=C(NCCc1cccs1)C1CC(c2cccc(F)c2)=NO1 (configuration not stated)	.	85.0*	2.6	-12.2	58.6*	18.6	73.3*	4.7	93.5*	3.8
O=C(CCN1CCC(c2ccccc2)C1)c1ccc2c(c1)OCCO2 (configuration not stated)	-9.3	82.8*	-18.5	-20.9	82.5*	19.7	80.1*	5.7	86.1*	10.9
Cc1ccc(N(C(=O)Cn2nnc3ccccc32)C(C(=O)NC2CCCCC2)c2cn(C)nc2C)cc1 (configuration not stated)	-7.2	3.8	-7.5	-31.1	0.5	1.4	.	.	.	.
CCOC(=O)C(NCCc1ccccc1)(NC(=O)CC)C(F)(F)F (configuration not stated)	-5.7	51.6*	-10.3	10.3	94.2*	28.1	97.8*	4.7	80.0*	-2.4
Cc1ccc(Nc2cc(C)c3c(O)cccc3n2)cc1C	6.3	54.1*	14.4	9.8	97.9*	4.1	96.1*	28.3*	87.4*	24.8*
CCCCCCCCN1C(=O)[C@H](CC(=O)NCc2cccc3ccccc23)C[C@@]2(C(=O)OCC)CCCC=C12	.	-9.2	.	.	0.9	.	.	.	.	.
CCNC(=O)N1CCN(c2ccc(N3CCN(C(=O)NCC)[C@H](C)C3)c(C)c2)[C@@H](C)C1	.	-0.2	.	.	0.2	.	.	.	.	.
O=C(Nc1cc(F)c(Br)cc1F)c1ccc(Cl)cc1	-16.0	70.2*	-2.5	-18.7	90.8*	12.2	0.7	7.6	-0.5	11.0
Cc1ccc(-c2csc(N3CCN(CCCn4c(C(F)(F)F)nc5ccccc54)CC3)n2)cc1	9.8	32.5	-22.2	-45.0	-0.8	6.3	.	.	.	.
SMILES	GPR7 antagonist	TAAR1 antag	CHO parental Ca	OX1R antag-1	TAAR1 ag	OX1R antag-2	TAAR1 ag confirm	Ga16 nonsel ag	TAAR1 desens	Ga16 antag count
CCN(c1ccc(OC)cc1)S(=O)(=O)N1CCCC(C(=O)NC(C)c2ccccc2)C1 (configuration not stated)	.	25.0	.	.	23.2	.	.	.	.	.
CC1CCCCC1NC(=O)CSc1nnc(-c2ccco2)n1N (configuration not stated)	.	24.4	.	.	72.7*	.	15.4	3.1	-4.6	2.6
COc1cccc(C(=O)Nc2ccc(-n3nncc3C(C)(C)C)cc2)c1	-0.1	-5.2	-10.7	-8.3	2.9	20.1	.	.	.	.
COc1ccc(C2(C)NC(=O)N(CC(=O)c3cc(C)n(C4CC4)c3C)C2=O)cc1 (configuration not stated)	.	82.8*	26.1	52.3*	136.9*	3.6	104.3*	50.0*	47.5	26.2*
COc1ccccc1CCNC(=O)C(=O)NCC1OCCN1S(=O)(=O)c1ccc([N+](=O)[O-])cc1 (configuration not stated)	0.4	-21.4	-11.9	-25.0	45.9*	26.7	72.5*	3.0	13.0	6.5
CCc1sc(C(=O)Nc2cccnc2)cc1Br	-12.2	22.5	-18.8	-10.7	64.9*	36.9	48.1*	32.6*	16.0	10.9
Cc1ccccc1C(=O)N=c1ccn(-c2nc3ccccc3nc2NS(=O)(=O)c2ccccc2)cc1	-6.6	-10.5	-1.8	-12.2	0.5	0.2	.	.	.	.
O=C1NC[C@@H](CCCCN2CCN(CCC3CCCCC3)C(=O)C2=O)N(Cc2ccccc2)C1=O	.	-15.6	.	.	1.1	.	.	.	.	.
O=C(NCCc1ccccc1)C(=O)NCC1OCCN1S(=O)(=O)c1cc(F)ccc1F (configuration not stated)	1.9	42.7	-14.7	-13.9	51.7*	23.5	69.0*	10.6	57.6*	33.8*
